Test results taken from ChEMBL document CHEMBL1687776, “Origin and molecular evolution of the determinant of methicillin resistance in staphylococci” (2010).
≈ marks a conversion by molar mass, not a printed value.

Columns and labels:
Staphylococcus vitulinus [1] = assay: Antibacterial activity against methicillin-resistant mecA-positive Staphylococcus vitulinus SVMP03 by agar dilution method; format: functional; details: Mammaliicoccus vitulinus
Procedure, shortened: (§1)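 MIC by agar dilution on Mueller-Hinton agar per CLSI guidance; resistance judged against CLSI breakpoints. Strains were animal or food isolates (type strains for S. sciuri subspecies), typed by hsp60 and/or sodA sequencing; mecA homologue carriage checked by PCR with degenerate primers. Agents tested: oxacillin, ampicillin, ceftizoxime, ceftriaxone, cefoxitin.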

Staphylococcus vitulinus [2] = assay: Antibacterial activity against methicillin-resistant mecA-positive Staphylococcus vitulinus SVMP04 by agar dilution method; format: functional; details: Mammaliicoccus vitulinus; procedure, shortened: as §1
Staphylococcus vitulinus [3] = assay: Antibacterial activity against methicillin-resistant mecA-positive Staphylococcus vitulinus SVMP05 by agar dilution method; format: functional; details: Mammaliicoccus vitulinus; procedure, shortened: as §1
Staphylococcus vitulinus [4] = assay: Antibacterial activity against methicillin-resistant mecA-positive Staphylococcus vitulinus SVMP06 by agar dilution method; format: functional; details: Mammaliicoccus vitulinus; procedure, shortened: as §1
Staphylococcus vitulinus [5] = assay: Antibacterial activity against mecA-negative Staphylococcus vitulinus SVMN01 (ATCC 51145T) by agar dilution method; format: functional; details: Mammaliicoccus vitulinus
Procedure, shortened: (§2)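 MIC by agar dilution on Mueller-Hinton agar following CLSI guidelines. Resistance was assigned using CLSI breakpoints. Agents tested were oxacillin, ampicillin, ceftizoxime, ceftriaxone and cefoxitin. Strains were from animal or food sources and identified by hsp60 and/or sodA sequencing. mecA absence was assessed by PCR with degenerate primers for mecA and its homologues.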

Staphylococcus vitulinus [6] = assay: Antibacterial activity against mecA-negative Staphylococcus vitulinus SVMN02 by agar dilution method; format: functional; details: Mammaliicoccus vitulinus; procedure, shortened: as §1
Staphylococcus vitulinus [7] = assay: Antibacterial activity against mecA-negative Staphylococcus vitulinus SVMN03 by agar dilution method; format: functional; details: Mammaliicoccus vitulinus; procedure, shortened: as §2
Staphylococcus vitulinus [8] = assay: Antibacterial activity against mecA-negative Staphylococcus vitulinus SVMN04 by agar dilution method; format: functional; details: Mammaliicoccus vitulinus; procedure, shortened: as §1
Staphylococcus vitulinus [9] = assay: Antibacterial activity against mecA-negative Staphylococcus vitulinus SVMN05 by agar dilution method; format: functional; details: Mammaliicoccus vitulinus; procedure, shortened: as §1
Staphylococcus vitulinus [10] = assay: Antibacterial activity against mecA-negative Staphylococcus vitulinus SVMN06 by agar dilution method; format: functional; details: Mammaliicoccus vitulinus; procedure, shortened: as §1
Staphylococcus vitulinus [11] = assay: Antibacterial activity against mecA-negative Staphylococcus vitulinus SVMN07 by agar dilution method; format: functional; details: Mammaliicoccus vitulinus; procedure, shortened: as §1
Staphylococcus vitulinus [12] = assay: Antibacterial activity against mecA-negative Staphylococcus vitulinus SVMN08 by agar dilution method; format: functional; details: Mammaliicoccus vitulinus; procedure, shortened: as §2
Staphylococcus vitulinus [13] = assay: Antibacterial activity against mecA-negative Staphylococcus vitulinus SVMN09 by agar dilution method; format: functional; details: Mammaliicoccus vitulinus; procedure, shortened: as §1
Staphylococcus vitulinus [14] = assay: Antibacterial activity against mecA-negative Staphylococcus vitulinus SVMN10 by agar dilution method; format: functional; details: Mammaliicoccus vitulinus; procedure, shortened: as §2
Staphylococcus vitulinus [15] = assay: Antibacterial activity against mecA-negative Staphylococcus vitulinus SVMN11 by agar dilution method; format: functional; details: Mammaliicoccus vitulinus; procedure, shortened: as §1
Staphylococcus vitulinus [16] = assay: Antibacterial activity against mecA-negative Staphylococcus vitulinus SVMN12 by agar dilution method; format: functional; details: Mammaliicoccus vitulinus; procedure, shortened: as §1
Staphylococcus vitulinus [17] = assay: Antibacterial activity against mecA-negative Staphylococcus vitulinus SVMN13 by agar dilution method; format: functional; details: Mammaliicoccus vitulinus; procedure, shortened: as §2
Staphylococcus vitulinus [18] = assay: Antibacterial activity against mecA-negative Staphylococcus vitulinus SVMN14 by agar dilution method; format: functional; details: Mammaliicoccus vitulinus; procedure, shortened: as §1
Mammaliicoccus lentus = assay: Antibacterial activity against mecA-negative Staphylococcus lentus ATCC 29070T by agar dilution method; format: functional; procedure, shortened: as §2
[19] = test system: Staphylococcus fleurettii; assay: Antibacterial activity against methicillin-resistant mecA-positive Staphylococcus fleurettii SFMP01(CCUG 43834T) by agar dilution method; format: functional; details: Mammaliicoccus fleurettii; procedure, shortened: as §1
[20] = test system: Staphylococcus fleurettii; assay: Antibacterial activity against methicillin-resistant mecA-positive Staphylococcus fleurettii SFMP02 by agar dilution method; format: functional; details: Mammaliicoccus fleurettii; procedure, shortened: as §1
[21] = test system: Staphylococcus fleurettii; assay: Antibacterial activity against methicillin-resistant mecA-positive Staphylococcus fleurettii SFMP03 by agar dilution method; format: functional; details: Mammaliicoccus fleurettii; procedure, shortened: as §1
[22] = test system: Staphylococcus fleurettii; assay: Antibacterial activity against methicillin-resistant mecA-positive Staphylococcus fleurettii SFMP04 by agar dilution method; format: functional; details: Mammaliicoccus fleurettii; procedure, shortened: as §1
[23] = test system: Staphylococcus fleurettii; assay: Antibacterial activity against methicillin-resistant mecA-positive Staphylococcus fleurettii SFMP05 by agar dilution method; format: functional; details: Mammaliicoccus fleurettii; procedure, shortened: as §1
[24] = test system: Staphylococcus fleurettii; assay: Antibacterial activity against methicillin-resistant mecA-positive Staphylococcus fleurettii SFMP06 by agar dilution method; format: functional; details: Mammaliicoccus fleurettii; procedure, shortened: as §1
[25] = test system: Staphylococcus fleurettii; assay: Antibacterial activity against methicillin-resistant mecA-positive Staphylococcus fleurettii SFMP07 by agar dilution method; format: functional; details: Mammaliicoccus fleurettii; procedure, shortened: as §1
[26] = test system: Staphylococcus fleurettii; assay: Antibacterial activity against methicillin-resistant mecA-positive Staphylococcus fleurettii SFMP08 by agar dilution method; format: functional; details: Mammaliicoccus fleurettii; procedure, shortened: as §1
[27] = test system: Staphylococcus fleurettii; assay: Antibacterial activity against mecA-negative Staphylococcus fleurettii SFMN01 by agar dilution method; format: functional; details: Mammaliicoccus fleurettii; procedure, shortened: as §2
[28] = test system: Staphylococcus fleurettii; assay: Antibacterial activity against mecA-negative Staphylococcus fleurettii SFMN02 by agar dilution method; format: functional; details: Mammaliicoccus fleurettii; procedure, shortened: as §2
[29] = Antibacterial activity against methicillin-resistant mecA-positive Staphylococcus sciuri subsp. sciuri ATCC 29062T by agar dilution method; format: functional; details: Mammaliicoccus sciuri; procedure, shortened: as §1
[30] = Antibacterial activity against methicillin-resistant mecA-positive Staphylococcus sciuri subsp. rodentium ATCC 700061T by agar dilution method; format: functional; details: Mammaliicoccus sciuri; procedure, shortened: as §1
Staphylococcus vitulinus [31] = assay: Antibacterial activity against methicillin-resistant mecA-positive Staphylococcus vitulinus SVMP01 by agar dilution method; format: functional; details: Mammaliicoccus vitulinus; procedure, shortened: as §1
Staphylococcus vitulinus [32] = assay: Antibacterial activity against methicillin-resistant mecA-positive Staphylococcus vitulinus SVMP02 by agar dilution method; format: functional; details: Mammaliicoccus vitulinus; procedure, shortened: as §1
[33] = Antibacterial activity against mecA-positive Staphylococcus sciuri subsp. carnaticus ATCC 700058T by agar dilution method; details: Mammaliicoccus sciuri

Row | SMILES | MIC (Staphylococcus vitulinus [1]) [µg/mL] | MIC (Staphylococcus vitulinus [2]) [µg/mL] | MIC (Staphylococcus vitulinus [3]) [µg/mL] | MIC (Staphylococcus vitulinus [4]) [µg/mL] | MIC (Staphylococcus vitulinus [5]) [µg/mL] | MIC (Staphylococcus vitulinus [6]) [µg/mL] | MIC (Staphylococcus vitulinus [7]) [µg/mL] | MIC (Staphylococcus vitulinus [8]) [µg/mL] | MIC (Staphylococcus vitulinus [9]) [µg/mL] | MIC (Staphylococcus vitulinus [10]) [µg/mL] | MIC (Staphylococcus vitulinus [11]) [µg/mL] | MIC (Staphylococcus vitulinus [12]) [µg/mL] | MIC (Staphylococcus vitulinus [13]) [µg/mL] | MIC (Staphylococcus vitulinus [14]) [µg/mL] | MIC (Staphylococcus vitulinus [15]) [µg/mL] | MIC (Staphylococcus vitulinus [16]) [µg/mL] | MIC (Staphylococcus vitulinus [17]) [µg/mL] | MIC (Staphylococcus vitulinus [18]) [µg/mL] | MIC (Mammaliicoccus lentus) [µg/mL] | MIC [19] [µg/mL] | other results
1 | CO[C@@]1(NC(=O)Cc2cccs2)C(=O)N2C(C(=O)O)=C(COC(N)=O)CS[C@@H]21 [CEFOXITIN] | 2 (≈ 4.68 µM) | 1 (≈ 2.34 µM) | 1 (≈ 2.34 µM) | 1 (≈ 2.34 µM) | 2 (≈ 4.68 µM) | 1 (≈ 2.34 µM) | 0.5 (≈ 1.17 µM) | 1 (≈ 2.34 µM) | 1 (≈ 2.34 µM) | 2 (≈ 4.68 µM) | 2 (≈ 4.68 µM) | 0.25 (≈ 0.585 µM) | 1 (≈ 2.34 µM) | 0.5 (≈ 1.17 µM) | 1 (≈ 2.34 µM) | 1 (≈ 2.34 µM) | 1 (≈ 2.34 µM) | 0.5 (≈ 1.17 µM) | 2 (≈ 4.68 µM) | 2 (≈ 4.68 µM) | MIC [20]: 1 µg/mL (≈ 2.34 µM); MIC [21]: 8 µg/mL (≈ 18.7 µM); MIC [22]: 4 µg/mL (≈ 9.36 µM); MIC [23]: 1 µg/mL (≈ 2.34 µM); MIC [24]: 2 µg/mL (≈ 4.68 µM); MIC [25]: 1 µg/mL (≈ 2.34 µM); MIC [26]: 2 µg/mL (≈ 4.68 µM); MIC [27]: 2 µg/mL (≈ 4.68 µM); MIC [28]: 2 µg/mL (≈ 4.68 µM); MIC [29]: 2 µg/mL (≈ 4.68 µM); MIC [30]: 2 µg/mL (≈ 4.68 µM); MIC (Staphylococcus vitulinus [31]): 2 µg/mL (≈ 4.68 µM); MIC (Staphylococcus vitulinus [32]): 1 µg/mL (≈ 2.34 µM); MIC [33]: 2 µg/mL (≈ 4.68 µM)
2 | CC1(C)S[C@@H]2[C@H](NC(=O)[C@H](N)c3ccccc3)C(=O)N2[C@H]1C(=O)O [AMPICILLIN] | < 0.063 | < 0.063 | < 0.063 | < 0.063 | 0.125 (≈ 0.358 µM) | < 0.063 | < 0.063 | < 0.063 | < 0.063 | < 0.063 | < 0.063 | < 0.063 | < 0.063 | < 0.063 | 0.125 (≈ 0.358 µM) | < 0.063 | < 0.063 | < 0.063 | < 0.063 | 1 (≈ 2.86 µM) | MIC [20]: 1 µg/mL (≈ 2.86 µM); MIC [21]: 1 µg/mL (≈ 2.86 µM); MIC [22]: 1 µg/mL (≈ 2.86 µM); MIC [23]: 0.25 µg/mL (≈ 0.715 µM); MIC [24]: 1 µg/mL (≈ 2.86 µM); MIC [25]: 0.25 µg/mL (≈ 0.715 µM); MIC [26]: 1 µg/mL (≈ 2.86 µM); MIC [27]: 0.125 µg/mL (≈ 0.358 µM); MIC [28]: 0.125 µg/mL (≈ 0.358 µM); MIC [29]: 0.125 µg/mL (≈ 0.358 µM); MIC [30]: 0.125 µg/mL (≈ 0.358 µM); MIC (Staphylococcus vitulinus [31]): < 0.063 µg/mL; MIC (Staphylococcus vitulinus [32]): < 0.063 µg/mL; MIC [33]: 0.125 µg/mL (≈ 0.358 µM)
